OX1R antag-1: antagonists of human orexin 1 receptor. CHO/OX1R cells, Fluo-8 calcium fluorescence, orexin A. inhibition, % at 5 µM. 0.43% of 330,000 active;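 active = inhibition above its plate's threshold, mean inhibition of all tested compounds on the plate plus 3 SD, cut at about 37% in these data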
Target sequence (O43613 whole entry, looked up): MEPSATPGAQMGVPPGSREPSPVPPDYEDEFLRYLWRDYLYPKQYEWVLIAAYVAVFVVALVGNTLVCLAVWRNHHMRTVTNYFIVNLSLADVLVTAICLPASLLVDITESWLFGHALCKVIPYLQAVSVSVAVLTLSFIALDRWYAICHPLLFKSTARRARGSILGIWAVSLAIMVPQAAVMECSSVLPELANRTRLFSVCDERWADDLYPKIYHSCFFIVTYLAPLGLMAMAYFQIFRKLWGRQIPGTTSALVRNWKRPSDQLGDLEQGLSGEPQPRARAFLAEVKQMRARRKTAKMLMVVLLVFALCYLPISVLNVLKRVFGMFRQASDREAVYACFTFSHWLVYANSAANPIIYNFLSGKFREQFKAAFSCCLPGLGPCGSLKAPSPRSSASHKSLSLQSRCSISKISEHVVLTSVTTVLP
OX1R antag-2: blocks the human orexin 1 receptor; OX1R-expressing cells, FRET antagonist read-out; inhibition, % at 6.6 µM; 1.8% of 330,000 active; AID 485270; in the data active = inhibition mostly above about 38%, no sharp cut-off; inactive = mostly below about 40%
TAAR1 ag: agonists of human TAAR1. Q96RJ0. CHO RD-HGA16 TAAR1, Fluo-8 calcium fluorescence; vehicle wells 0%, saturating PEA agonist 100%. activation, % at 3 µM. 0.99% of 360,000 active;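 active = activation above the mean activation of all test compounds in the run plus 3 SD, cut at about 38% in these data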
Target sequence (Q96RJ0 whole entry, looked up): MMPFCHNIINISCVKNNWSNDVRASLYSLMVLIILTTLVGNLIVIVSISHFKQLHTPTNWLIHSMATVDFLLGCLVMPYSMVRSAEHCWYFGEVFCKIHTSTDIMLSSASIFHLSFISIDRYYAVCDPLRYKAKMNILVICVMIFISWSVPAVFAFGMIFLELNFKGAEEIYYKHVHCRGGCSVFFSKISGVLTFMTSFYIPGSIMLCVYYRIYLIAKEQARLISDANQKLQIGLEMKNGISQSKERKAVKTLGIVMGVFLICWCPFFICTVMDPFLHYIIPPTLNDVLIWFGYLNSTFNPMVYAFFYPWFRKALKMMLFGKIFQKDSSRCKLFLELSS
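Test system: RD-HGA16 (CHO) cells co-expressing Gα16 and hTAAR1 | Doses: Single dose, 3 µM | Schedule: 17-24 h seeding, 75 min 37 °C dye, 30 min RT | Evaluation: % activation from peak over basal fluorescence ratio, DMSO-to-PEA scaled | Technique: Kinetic Fluo-8 calcium fluorescence | Benchmarks: Low control DMSO, high control PEA (EC100)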
TAAR1 antagonist: human TAAR1 antagonism. Q96RJ0. CHO RD-HGA16 TAAR1, Fluo-8 calcium fluorescence, antagonist. inhibition, % at 3 µM. 1.5% of 360,000 active. AID 624466;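 active = inhibition above a per-plate cutoff, the mean inhibition of test compounds on that plate plus 3 SD, cut at about 49% in these data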
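test system = CHO RD-HGA16 cells bearing hTAAR1 | replication = singlicate | controls = DMSO-only wells and EC80 β-PEA-stimulated wells | reagent = EC80 β-phenethylamine stimulus | read-out basis = percent inhibition of PEA-evoked calcium signal, max/basal emission ratio | schedule = seeding 17-24 h prior, 75-min 37 °C, 30-min RT dye loading | signal = kinetic Fluo-8 calcium fluorescence measurement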
GalR3 antagonist: blocks the human galanin receptor 3 | O60755 | HEK293 GalR3-CNG cAMP membrane potential fluorescence; galR3 body fused to GalR1 C-terminus | inhibition, % at 3 µM | 0.44% of 360,000 active | AID 651719;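 active = inhibition above the screen-wide average plus 3 SD, cut at about 13% in these data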;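 note: forskolin and galanin both at EC90 stimulate the cells; cAMP rise reported by CNG channel membrane potential dye signal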
CHO parental Ca: counter-screen: ATP calcium response change in parental CHO cells; 0.63% of 330,000 active; inhibition, % at 5.6 µM; parental CHO-K1, ATP-induced calcium, Fluo-8 fluorescence;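 active = inhibition above that plate's mean sample inhibition plus 3 SD, cut at about 26% in these data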
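Assay system: parental CHO cells; Read-out basis: percent inhibition of ATP-evoked calcium rise, normalized to controls; Benchmarks: ATP and no-ATP DMSO wells; Compound dosing: single nominal dose of 5.6 µM per compound; Signal: Fluo-8 calcium dye fluorescence; Also added: ATP as calcium-mobilizing challenge; Repeats: singlicate.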
Of the large screens only hits and unclear results are named; the others gave an inactive call. A selection: hits, their analogues and other compounds. The true share with any hit is near 4.3%.

CCN(CC)c1ccc(S(=O)(=O)N2CCOCC2)cc1NC(=O)COC(=O)/C=C/c1ccc(C)o1	TAAR1 antagonist 64.5
O=C(N/N=C/c1ccc([N+](=O)[O-])cc1)c1cccnc1	OX1R antag-2 72.2
COc1ccccc1-c1cnc(C(O)c2ccc(F)c(F)c2)[nH]1 (stereo not drawn)	none (no result: OX1R antag-1, OX1R antag-2, CHO parental Ca)
O=c1[nH]c(NCCO)nc2c1C1(CCCCC1)Cc1ccccc1-2	CHO parental Ca 81.3
O=[N+]([O-])c1ccc(NS(=O)(=O)N2CCOCC2)cc1	none
CCN(CC)c1ccc(C(=O)NNC(=O)CCl)cc1	none
CC(C)C[C@@H](CN1CCC[C@@H]1CN1C(=S)NC[C@@H]1Cc1ccc(O)cc1)N1C[C@H](Cc2ccc(O)cc2)N(CCc2ccccc2)C1=S	none (no result: OX1R antag-1, OX1R antag-2, CHO parental Ca)
O=C(N/N=C/c1ccc(Cl)c([N+](=O)[O-])c1)c1cnccn1	OX1R antag-2 57
O=S(=O)(Nc1nc2ccccc2nc1NCc1ccco1)c1ccccc1	none
COCCN(C(=O)CSc1ncc(C(F)(F)F)cc1Cl)c1c(N)n(Cc2ccccc2)c(=O)[nH]c1=O	none
Cc1ccc(NC(=O)COC(=O)C2(c3ccc(Cl)cc3)CCCC2)cc1	TAAR1 antagonist 58.3
c1ccc2c(c1)OCC(c1csc3ncnc(N4CCCC4)c13)O2 (stereo not drawn)	none
CC1Sc2ccc(S(=O)(=O)CCC(=O)N3CCN(c4cccc(Cl)c4)CC3)cc2NC1=O (stereo not drawn)	TAAR1 antagonist 50, CHO parental Ca 34
Cc1ccc(-c2cc(=O)c3cc(F)ccc3[nH]2)cc1	none
CC(=O)C1=CCC(c2ccc(Cl)cc2)N(S(=O)(=O)c2ccc(C)cc2)C1 (stereo not drawn)	none (no result: OX1R antag-1, OX1R antag-2, CHO parental Ca)
Cc1ccc(OCc2cc(C(=O)NC3CCOC3)no2)cc1C (stereo not drawn)	none
COc1ccc(CC(=O)NNC(=O)c2ccco2)cc1OC	none
N#CC1=C(N)Oc2cc(O)c(Cl)cc2C1c1cccnc1 (stereo not drawn)	none (no result: OX1R antag-1, OX1R antag-2, CHO parental Ca)
CCn1c(CNC(=O)c2cc(OC)c(OC)c(OC)c2)cc2ccccc21	OX1R antag-2 69
COC(=O)C[C@H]1C=C[C@H](NS(=O)(=O)c2cn(C)cn2)[C@@H](CO)O1	none (no result: OX1R antag-1, OX1R antag-2, CHO parental Ca)
O=C(NNS(=O)(=O)c1cc(Cl)cc(Cl)c1)c1sccc1-n1cccc1	OX1R antag-2 69
Cc1ccsc1C(=O)N1CCC1(C)C(=O)NS(=O)(=O)c1cccc(F)c1 (stereo not drawn)	none (no result: OX1R antag-1, OX1R antag-2, CHO parental Ca)
CCc1cc2c(N3CCN(c4ccccc4)CC3)ncnc2s1	OX1R antag-1 58, TAAR1 antagonist 66, CHO parental Ca 60
COc1ccc(-c2csc(NC(=O)c3ccco3)n2)cc1	none
COc1ccc(NC(=O)C2CCCN(S(=O)(=O)c3cccs3)C2)cc1OC (stereo not drawn)	none
Nc1ccccc1SC1CC(=O)N(c2ccc3c(c2)OCCO3)C1=O (stereo not drawn)	none
COCCNC(=O)C1(C)CCN(C(=O)c2cc(-c3ccccc3)cs2)C1 (stereo not drawn)	none (no result: OX1R antag-1, OX1R antag-2, CHO parental Ca)
C#CCNC(=O)C1=C[C@@H](c2csc3ccccc23)C[C@@H](OCc2ccc(CO)cc2)O1	TAAR1 antagonist 54
OCCn1ccc(-c2ccccc2OCc2ccc(F)cc2)n1	none
CC(C)C(=O)Nc1ccc(-c2csc(-c3ccccc3)n2)cc1	CHO parental Ca 41.1
CC(C)C[C@H]1CN(CCCC[C@H]2CNC(=O)C(=O)N2CCc2ccccc2)C(=O)C(=O)N1CCc1ccc(O)cc1	none (no result: OX1R antag-1, OX1R antag-2, CHO parental Ca)
Cc1ccc(S(=O)(=O)NNC(=O)c2sccc2-n2cccc2)cc1	none
Cc1nn(Cc2ccc(C(=O)N3CCN(C(=O)c4ccco4)CC3)o2)c(C)c1[N+](=O)[O-]	OX1R antag-2 66.2
CCOC(=O)Cc1csc(NC(=O)c2ccc(Br)o2)n1	none
CN(C)S(=O)(=O)c1cccc(NC(=O)COC(=O)[C@H](Cc2ccccc2)NC(=O)c2ccco2)c1	TAAR1 antagonist 54.9
COc1ccc(OC)c(S(=O)(=O)N2CCC(C(=O)Nc3ccc(C)c(C)c3)CC2)c1	TAAR1 antagonist 61
N#C/C(=C(/O)CCl)c1nc2c(s1)CCc1ccccc1-2	none
Cc1cccn2c(=O)c(/C=C(\C#N)C(N)=O)c(N3CCN(c4cccc(Cl)c4)CC3)nc12	none (no result: OX1R antag-1, OX1R antag-2, CHO parental Ca)
COc1cc(/C=C/C(=O)/C=C(O)/C=C/c2ccc(O)c(OC)c2)ccc1O	TAAR1 ag 44, TAAR1 antagonist 65
Cc1cccc2[nH]c3c(N4CC=C(c5ccc(F)cc5)CC4)ncnc3c12	OX1R antag-2 77, CHO parental Ca 36
O=C(Nc1nc(OCC(F)(F)F)cnc1/C=C\c1ccccc1)c1ccsc1	TAAR1 antagonist 56.7 (no result: OX1R antag-1, OX1R antag-2, CHO parental Ca)
Cc1c(C#N)c2n(c1C)CCCC(=O)N2	none (no result: OX1R antag-1, OX1R antag-2, CHO parental Ca)
Cc1ccc2ccccc2c1C(O)c1ncc(-c2cccc(F)c2)[nH]1 (stereo not drawn)	none (no result: OX1R antag-1, OX1R antag-2, CHO parental Ca)
O=C(Nc1ccc(Cl)cn1)C1CCCN1S(=O)(=O)c1cccc2ccccc12 (stereo not drawn)	OX1R antag-2 64
C[C@@]12C(=O)Nc3ccccc3C(=O)N1[C@H]1c3cc(Br)ccc3OC[C@@H]1[C@@H]2c1ccccc1	none
COC(=O)c1cc(C)c(C)cc1NC1OC(CO)C(O)C1O (stereo not drawn)	none (no result: OX1R antag-1, OX1R antag-2, CHO parental Ca)
CCCCCCCCC(=O)NNC(=O)c1c(O)c2ccccc2n(CCC)c1=O	CHO parental Ca 34
COCCNc1ncnc2c1ncn2[C@H]1CN(Cc2ccc(Cl)cc2)C[C@@H](CO)O1	none (no result: OX1R antag-1, OX1R antag-2, CHO parental Ca)
O=C(NCc1cccc(C(F)(F)F)c1)C1C(=O)Nc2ccccc2C(=O)N1Cc1ccccc1 (stereo not drawn)	none (no result: OX1R antag-1, OX1R antag-2, CHO parental Ca)
CCn1c2ccccc2c2nnc(SCc3ccccc3)nc21	CHO parental Ca 31.6
COc1ccc([N+](=O)[O-])cc1NCC(=O)Nc1cc(S(=O)(=O)N2CCCCC2)ccc1C	none
COc1cccc2sc(N(CCCN(C)C)C(=O)c3ccc(S(=O)(=O)N4CCCc5ccccc54)cc3)nc12	TAAR1 ag 40
CCCOc1ccc(F)cc1-c1cc(C(=O)Nc2ccc(C(C)C)cc2)[nH]n1	none (no result: OX1R antag-1, OX1R antag-2, CHO parental Ca)
CCN(CC)c1ccc(S(=O)(=O)N2CCOCC2)cc1NC(=O)COC(=O)/C=C/c1ccc(O)c(OC)c1	none (no result: OX1R antag-1, OX1R antag-2, CHO parental Ca)
N=c1c(C(=O)NCCN2CCOCC2)cc2c(=O)n3ccccc3nc2n1Cc1ccc(F)cc1	OX1R antag-2 60
Brc1ccccc1OCCCCn1cnc2ccccc21	OX1R antag-2 35, CHO parental Ca 66
CCc1cccc(NC(=O)CCCn2nc(CC)n3c(cc4occc43)c2=O)c1	OX1R antag-2 42
COc1ccc(NC2=C(Cl)C(=O)N(CCc3ccccc3)C2=O)cc1	none

Screening results: PubChem BioAssay, The Scripps Research Institute Molecular Screening Center
